Assays:
Format in all cases: functional, cell-based
[1] = test system: A549; test: Antiproliferative activity against human A549 cells after 72 hrs by MTT assay
Method in brief: (§1)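 Cells grown in MEM with 10% FBS. About 4×10³ cells per well, pre-incubated 24 h at 37°C in 5% CO₂. Compound added at final concentrations, then 72 h. MTT added at 5 µg/mL final for 4 h at 37°C. Tested three times; IC50 taken as the average of […] determinations.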

[2] = test system: HepG2; test: Antiproliferative activity against human HepG2 cells after 72 hrs by MTT assay
Method in brief: as §1, with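 “37°C. Formazan dissolved in DMSO and read at 492 nm against 630 nm reference.” for “37°C.”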

[3] = test system: MCF7; test: Antiproliferative activity against human MCF7 cells after 72 hrs by MTT assay; method in brief: as §1
[4] = test system: PC-3; test: Antiproliferative activity against human PC3 cells after 72 hrs by MTT assay; method in brief: as §1
[5] = Homo sapiens, A549, 72 h, read-out: IC50
[6] = Homo sapiens, HepG2, 72 h, read-out: IC50
[7] = Homo sapiens, PC-3, 72 h, read-out: IC50
[8] = Homo sapiens, MCF7, 72 h, read-out: IC50

O=C(N/N=C/c1cccc(Cl)c1Cl)Nc1ccc(Oc2ccnc3[nH]ccc23)c(F)c1
IC50 ([1]; a549): Not Active
IC50 ([2]; hepg2): Not Active
IC50 ([3]; mcf7): Not Active
IC50 ([4]; pc-3): Not Active

O=C(N/N=C/c1cc(Br)c(O)c(Br)c1)Nc1ccc(Oc2ccnc3[nH]ccc23)c(F)c1
IC50 [1, 5]: 16200 nM
IC50 [2, 6]: 6.52 µM
IC50 ([3]; mcf7): Not Active
IC50 ([4]; pc-3): Not Active

O=C(N/N=C/c1cccn1CCN1CCOCC1)Nc1ccc(Oc2ccnc3[nH]ccc23)cc1
IC50 [1, 5]: 3880 nM
IC50 [2, 6]: 9.94 µM
IC50 [4, 7]: 1.65 µM

O=C(N/N=C/c1ccc(F)cc1Cl)Nc1ccc(Oc2ccnc3[nH]ccc23)c(F)c1
IC50 [1, 5]: 10 nM
IC50 [2, 6]: 1.11 µM
IC50 [3, 8]: 7.61 µM
IC50 [4, 7]: 0.003 µM

CN(C)CCn1cccc1/C=N/NC(=O)Nc1ccc(Oc2ccnc3[nH]ccc23)cc1
IC50 ([1]; a549): Not Active
IC50 ([2]; hepg2): Not Active
IC50 [4, 7]: 3.93 µM

O=C(N/N=C/c1cccn1CCCN1CCCCC1)Nc1ccc(Oc2ccnc3[nH]ccc23)c(F)c1
IC50 [1, 5]: 2850 nM
IC50 [2, 6]: 2.84 µM
IC50 [3, 8]: 4.84 µM
IC50 [4, 7]: 2.84 µM

O=C(N/N=C/c1cccn1CCCN1CCCCC1)Nc1ccc(Oc2ccnc3[nH]ccc23)cc1
IC50 [1, 5]: 1560 nM
IC50 [2, 6]: 3.69 µM
IC50 [3, 8]: 4.69 µM
IC50 [4, 7]: 3.58 µM

O=C(N/N=C/c1ccc(F)cc1)Nc1ccc(Oc2ccnc3[nH]ccc23)cc1
IC50 [1, 5]: 1430 nM
IC50 [2, 6]: 3.43 µM
IC50 [3, 8]: 3.72 µM
IC50 [4, 7]: 7.49 µM

CN(C)CCCn1cccc1/C=N/NC(=O)Nc1ccc(Oc2ccnc3[nH]ccc23)cc1
IC50 [1, 5]: 2660 nM
IC50 [2, 6]: 4.19 µM
IC50 [3, 8]: 9.14 µM
IC50 [4, 7]: 5.15 µM

O=C(N/N=C/c1ccc(O)cc1Br)Nc1ccc(Oc2ccnc3[nH]ccc23)cc1
IC50 [1, 5]: 5080 nM
IC50 ([3]; mcf7): Not Active
IC50 ([4]; pc-3): Not Active

COc1cc(/C=N/NC(=O)Nc2ccc(Oc3ccnc4[nH]ccc34)c(F)c2)cc(OC)c1OC
IC50 [1, 5]: 34100 nM
IC50 ([2]; hepg2): Not Active
IC50 [3, 8]: 21.9 µM
IC50 ([4]; pc-3): Not Active

CCN(CC)CCCn1cccc1/C=N/NC(=O)Nc1ccc(Oc2ccnc3[nH]ccc23)c(F)c1
IC50 [1, 5]: 1210 nM
IC50 [2, 6]: 2.14 µM
IC50 [3, 8]: 3.39 µM
IC50 [4, 7]: 2.95 µM

COc1ccc(/C=N/NC(=O)Nc2ccc(Oc3ccnc4[nH]ccc34)cc2)c(OC)c1OC
IC50 [1, 5]: 3340 nM
IC50 [2, 6]: 2.96 µM
IC50 ([3]; mcf7): Not Active
IC50 [4, 7]: 27.6 µM

O=C(N/N=C/c1cccn1CCCN1CCCC1)Nc1ccc(Oc2ccnc3[nH]ccc23)c(F)c1
IC50 [1, 5]: 2010 nM
IC50 [2, 6]: 3.5 µM
IC50 [3, 8]: 4.58 µM
IC50 [4, 7]: 3.58 µM

O=C(N/N=C/c1ccc(O)cc1O)Nc1ccc(Oc2ccnc3[nH]ccc23)c(F)c1
IC50 [1, 5]: 5840 nM
IC50 [2, 6]: 4.55 µM
IC50 [3, 8]: 48 µM
IC50 [4, 7]: 13 µM

O=C(N/N=C/c1cccc(Br)c1)Nc1ccc(Oc2ccnc3[nH]ccc23)c(F)c1
IC50 [1, 5]: 2220 nM
IC50 [2, 6]: 0.66 µM
IC50 [3, 8]: 0.049 µM
IC50 [4, 7]: 4.02 µM

O=C(N/N=C/c1ccc(F)cc1)Nc1ccc(Oc2ccnc3[nH]ccc23)c(F)c1
IC50 [1, 5]: 680 nM
IC50 [2, 6]: 3.88 µM
IC50 [3, 8]: 0.8 µM
IC50 [4, 7]: 2.33 µM

O=C(N/N=C/c1cccn1CCCN1CCOCC1)Nc1ccc(Oc2ccnc3[nH]ccc23)cc1
IC50 [1, 5]: 2240 nM
IC50 [2, 6]: 1.69 µM
IC50 ([3]; mcf7): Not Active
IC50 [4, 7]: 14.7 µM

O=C(N/N=C/c1ccc([N+](=O)[O-])cc1)Nc1ccc(Oc2ccnc3[nH]ccc23)c(F)c1
IC50 [1, 5]: 20 nM
IC50 [2, 6]: 3.03 µM
IC50 [3, 8]: 4 µM
IC50 [4, 7]: 0.15 µM

O=C(N/N=C/c1ccccc1)Nc1ccc(Oc2ccnc3[nH]ccc23)c(F)c1
IC50 [1, 5]: 2500 nM
IC50 [2, 6]: 0.64 µM
IC50 [3, 8]: 2.38 µM
IC50 [4, 7]: 7.94 µM

CCN(CC)CCn1cccc1/C=N/NC(=O)Nc1ccc(Oc2ccnc3[nH]ccc23)cc1
IC50 [1, 5]: 3570 nM
IC50 [2, 6]: 5.88 µM
IC50 [4, 7]: 1.37 µM

O=C(N/N=C/c1ccc(O)cc1)Nc1ccc(Oc2ccnc3[nH]ccc23)cc1
IC50 [1, 5]: 1910 nM
IC50 [2, 6]: 32.2 µM
IC50 [3, 8]: 5.8 µM
IC50 [4, 7]: 4.92 µM

O=C(N/N=C/c1cccn1CCN1CCOCC1)Nc1ccc(Oc2ccnc3[nH]ccc23)c(F)c1
IC50 [1, 5]: 3410 nM
IC50 [2, 6]: 11.9 µM
IC50 [4, 7]: 2.45 µM

N#Cc1ccc(/C=N/NC(=O)Nc2ccc(Oc3ccnc4[nH]ccc34)c(F)c2)cc1
IC50 [1, 5]: 1360 nM
IC50 [2, 6]: 0.85 µM
IC50 ([3]; mcf7): Not Active
IC50 [4, 7]: 9.03 µM

CN(C)CCn1cccc1/C=N/NC(=O)Nc1ccc(Oc2ccnc3[nH]ccc23)c(F)c1
IC50 ([1]; a549): Not Active
IC50 [2, 6]: 8.98 µM
IC50 [4, 7]: 1.6 µM

CN1CCN(CCCn2cccc2/C=N/NC(=O)Nc2ccc(Oc3ccnc4[nH]ccc34)c(F)c2)CC1
IC50 [1, 5]: 2200 nM
IC50 [2, 6]: 2.74 µM
IC50 [3, 8]: 3.74 µM
IC50 [4, 7]: 2.19 µM

O=C(N/N=C/c1ccc([N+](=O)[O-])cc1)Nc1ccc(Oc2ccnc3[nH]ccc23)cc1
IC50 [1, 5]: 2100 nM
IC50 [2, 6]: 4.62 µM
IC50 [3, 8]: 15.6 µM
IC50 [4, 7]: 28.1 µM

O=C(N/N=C/c1ccc(Cl)c(Cl)c1)Nc1ccc(Oc2ccnc3[nH]ccc23)c(F)c1
IC50 [1, 5]: 2650 nM
IC50 [2, 6]: 3.7 µM
IC50 [3, 8]: 0.998 µM
IC50 [4, 7]: 14.1 µM

O=C(N/N=C/c1ccccc1)Nc1ccc(Oc2ccnc3[nH]ccc23)cc1
IC50 [1, 5]: 17200 nM
IC50 [2, 6]: 0.75 µM
IC50 [3, 8]: 1.51 µM
IC50 [4, 7]: 10.2 µM

O=C(N/N=C/c1cccc([N+](=O)[O-])c1)Nc1ccc(Oc2ccnc3[nH]ccc23)c(F)c1
IC50 [1, 5]: 3640 nM
IC50 [2, 6]: 5.18 µM
IC50 ([3]; mcf7): Not Active
IC50 [4, 7]: 5.14 µM

CN1CCN(CCCn2cccc2/C=N/NC(=O)Nc2ccc(Oc3ccnc4[nH]ccc34)cc2)CC1
IC50 [1, 5]: 1640 nM
IC50 [2, 6]: 2.76 µM
IC50 [3, 8]: 4.28 µM
IC50 [4, 7]: 3.74 µM

COc1ccc(/C=N/NC(=O)Nc2ccc(Oc3ccnc4[nH]ccc34)c(F)c2)c(OC)c1OC
IC50 [1, 5]: 1450 nM
IC50 [2, 6]: 2.99 µM
IC50 [3, 8]: 0.134 µM
IC50 [4, 7]: 8.97 µM

O=C(N/N=C/c1ccc(Br)cc1)Nc1ccc(Oc2ccnc3[nH]ccc23)cc1
IC50 [1, 5]: 640 nM
IC50 [2, 6]: 1 µM
IC50 ([3]; mcf7): Not Active
IC50 ([4]; pc-3): Not Active

COc1ccc(/C=N/NC(=O)Nc2ccc(Oc3ccnc4[nH]ccc34)c(F)c2)cc1
IC50 [1, 5]: 3980 nM
IC50 [2, 6]: 1.77 µM
IC50 [3, 8]: 5.75 µM
IC50 [4, 7]: 6.73 µM

COc1ccc(/C=N/NC(=O)Nc2ccc(Oc3ccnc4[nH]ccc34)cc2)cc1
IC50 [1, 5]: 4300 nM
IC50 [2, 6]: 9.74 µM
IC50 ([3]; mcf7): Not Active
IC50 ([4]; pc-3): Not Active

O=C(N/N=C/c1ccc(O)c(Br)c1)Nc1ccc(Oc2ccnc3[nH]ccc23)c(F)c1
IC50 [1, 5]: 9250 nM
IC50 [2, 6]: 1.36 µM
IC50 [3, 8]: 8.23 µM
IC50 [4, 7]: 28.6 µM

O=C(N/N=C/c1ccc(O)cc1)Nc1ccc(Oc2ccnc3[nH]ccc23)c(F)c1
IC50 [1, 5]: 3760 nM
IC50 [2, 6]: 1.95 µM
IC50 ([3]; mcf7): Not Active
IC50 [4, 7]: 2.78 µM

CC(C)(C)c1cc(/C=N/NC(=O)Nc2ccc(Oc3ccnc4[nH]ccc34)c(F)c2)cc(C(C)(C)C)c1O
IC50 [1, 5]: 13600 nM
IC50 [2, 6]: 7.22 µM
IC50 [3, 8]: 0.84 µM
IC50 [4, 7]: 10.4 µM

O=C(N/N=C/c1cccc(Cl)c1Cl)Nc1ccc(Oc2ccnc3[nH]ccc23)cc1
IC50 ([1]; a549): Not Active
IC50 ([2]; hepg2): Not Active
IC50 ([3]; mcf7): Not Active
IC50 ([4]; pc-3): Not Active

From ChEMBL document CHEMBL4251648, “Synthesis and bioevaluation and doking study of 1H-pyrrolo[2,3-b]pyridine derivatives bearing aromatic hydrazone moiety as c-Met inhibitors” (Eur J Med Chem, 2018)
